PubChem BioAssay AID652287 (Sanford-Burnham Center for Chemical Genomics, 2013)
Values joined by “and” are separate entries in the source; they are usually repeats but may differ in a detail not shown here. Equal values may be shown once. Active and inactive are the calls of the source.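 The calls were made as follows: active = compounds with IC50 of 20 µM or lower; inactive = the rest.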

Biological target: Fatty acid synthase (Homo sapiens) (UniProt P49327)
Assay: FAS thioesterase domain inhibitors, SAR follow-up, biochemical, endpoint fluorescence, OMFH substrate, round 2, powder samples (AID 652287)
Details: recombinant FAS-TE, OMFH fluorogenic substrate
Outline: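 material = fatty acid synthase thioesterase domain (FAS-TE) enzyme | input = FAS-TE at 0.9 µM | buffer or medium = 100 mM Tris-HCl pH 7.5 plus NaCl, TCEP, Brij35, sarcosine | doses = compound dose series, 5.5% DMSO | incubation = enzyme reaction 60 min at room temperature | detection = endpoint fluorescence, excitation 480 nm, emission 540 nm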

Chain of Fatty acid synthase (Homo sapiens) (P49327 whole entry, looked up, the tested form may be a part): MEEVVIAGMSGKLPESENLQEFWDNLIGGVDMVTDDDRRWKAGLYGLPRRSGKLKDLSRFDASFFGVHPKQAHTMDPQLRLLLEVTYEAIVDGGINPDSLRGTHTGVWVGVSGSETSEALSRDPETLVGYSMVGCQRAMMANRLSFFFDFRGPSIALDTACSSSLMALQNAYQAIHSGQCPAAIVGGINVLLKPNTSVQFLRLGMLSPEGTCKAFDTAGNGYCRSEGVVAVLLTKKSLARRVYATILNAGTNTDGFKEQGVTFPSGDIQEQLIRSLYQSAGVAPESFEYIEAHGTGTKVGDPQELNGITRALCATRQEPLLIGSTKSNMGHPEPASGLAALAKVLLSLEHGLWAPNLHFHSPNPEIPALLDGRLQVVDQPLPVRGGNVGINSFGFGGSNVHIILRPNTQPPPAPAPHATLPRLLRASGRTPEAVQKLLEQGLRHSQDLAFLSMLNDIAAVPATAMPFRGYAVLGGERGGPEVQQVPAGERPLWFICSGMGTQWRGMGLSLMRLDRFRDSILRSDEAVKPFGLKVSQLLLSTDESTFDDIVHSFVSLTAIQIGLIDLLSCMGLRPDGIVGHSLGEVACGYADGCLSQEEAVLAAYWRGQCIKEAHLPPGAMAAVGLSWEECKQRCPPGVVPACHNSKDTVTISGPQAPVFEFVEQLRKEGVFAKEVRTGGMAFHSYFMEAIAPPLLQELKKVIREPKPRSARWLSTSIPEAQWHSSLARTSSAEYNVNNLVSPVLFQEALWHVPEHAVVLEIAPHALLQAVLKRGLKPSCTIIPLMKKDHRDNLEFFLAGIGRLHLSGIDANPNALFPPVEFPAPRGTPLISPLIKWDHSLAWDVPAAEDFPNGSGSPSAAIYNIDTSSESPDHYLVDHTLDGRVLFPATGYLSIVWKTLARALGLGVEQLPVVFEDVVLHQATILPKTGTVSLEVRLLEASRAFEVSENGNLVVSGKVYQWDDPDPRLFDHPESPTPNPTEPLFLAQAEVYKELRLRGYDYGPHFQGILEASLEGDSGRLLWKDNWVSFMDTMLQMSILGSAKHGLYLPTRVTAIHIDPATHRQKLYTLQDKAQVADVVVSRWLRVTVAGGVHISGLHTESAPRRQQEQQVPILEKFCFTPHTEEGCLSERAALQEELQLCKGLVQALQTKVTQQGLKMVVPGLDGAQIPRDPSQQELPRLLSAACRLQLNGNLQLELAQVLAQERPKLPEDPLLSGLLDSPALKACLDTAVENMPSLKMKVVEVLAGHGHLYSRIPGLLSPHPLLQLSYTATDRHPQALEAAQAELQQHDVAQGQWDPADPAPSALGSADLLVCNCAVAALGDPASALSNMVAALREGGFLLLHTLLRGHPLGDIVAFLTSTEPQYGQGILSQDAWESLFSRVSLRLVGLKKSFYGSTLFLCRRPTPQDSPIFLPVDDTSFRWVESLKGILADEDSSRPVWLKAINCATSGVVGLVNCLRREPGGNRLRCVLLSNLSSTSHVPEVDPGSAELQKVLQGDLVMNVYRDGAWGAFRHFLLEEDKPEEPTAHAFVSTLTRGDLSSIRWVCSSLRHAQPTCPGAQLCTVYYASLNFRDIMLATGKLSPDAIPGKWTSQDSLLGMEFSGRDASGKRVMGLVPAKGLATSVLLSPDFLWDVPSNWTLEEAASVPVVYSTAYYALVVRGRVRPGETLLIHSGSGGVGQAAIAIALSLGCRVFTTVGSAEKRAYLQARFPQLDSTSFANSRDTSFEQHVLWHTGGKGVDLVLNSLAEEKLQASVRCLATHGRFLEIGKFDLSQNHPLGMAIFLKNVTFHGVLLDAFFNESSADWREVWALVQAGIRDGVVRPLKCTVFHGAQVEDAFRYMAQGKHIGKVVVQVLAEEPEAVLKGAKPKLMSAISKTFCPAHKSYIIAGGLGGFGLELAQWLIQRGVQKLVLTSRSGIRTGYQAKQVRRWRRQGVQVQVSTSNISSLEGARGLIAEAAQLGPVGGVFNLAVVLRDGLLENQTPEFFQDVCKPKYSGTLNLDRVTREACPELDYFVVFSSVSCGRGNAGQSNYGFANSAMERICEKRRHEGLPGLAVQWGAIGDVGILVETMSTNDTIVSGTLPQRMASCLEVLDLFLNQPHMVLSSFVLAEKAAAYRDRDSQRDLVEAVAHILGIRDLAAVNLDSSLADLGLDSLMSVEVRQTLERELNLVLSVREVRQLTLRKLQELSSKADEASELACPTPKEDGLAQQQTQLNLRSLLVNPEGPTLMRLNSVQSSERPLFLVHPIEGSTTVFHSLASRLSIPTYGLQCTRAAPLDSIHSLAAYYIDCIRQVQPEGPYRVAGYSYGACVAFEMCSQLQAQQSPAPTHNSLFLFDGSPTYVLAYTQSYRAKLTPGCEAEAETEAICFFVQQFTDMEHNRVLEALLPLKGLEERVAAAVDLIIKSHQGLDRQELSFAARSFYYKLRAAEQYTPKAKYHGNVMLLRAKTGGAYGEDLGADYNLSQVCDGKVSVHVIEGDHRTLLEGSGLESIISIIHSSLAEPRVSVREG

Row | Compound | IC50
1 | CCCCCC(=O)Nc1nc(-c2ccc(S(=O)(=O)N3CCCCC3C)cc2)cs1 (stereo not drawn) | 580 nM
2 | CCCCCCC(=O)Nc1nc(-c2ccc(S(=O)(=O)N(CC)CC)cc2)cs1 | 1390 nM
3 | CC(C)CC(=O)Nc1nc(-c2ccc(S(=O)(=O)N3CCCC3)cc2)cs1 | 1640 nM
4 | CCC(CC)C(=O)Nc1nc(-c2ccc(S(=O)(=O)N3CCCC3)cc2)cs1 | 257 nM
5 | CCC(CC)C(=O)Nc1nc(-c2ccc(S(=O)(=O)N(CC)CC)cc2)cs1 | 328 nM
6 | CCCCCC(=O)Nc1nc(-c2ccc(S(=O)(=O)N3CCCC3)cc2)cs1 | 141 nM
7 | CC(C)CC(=O)Nc1nc(-c2ccc(S(=O)(=O)N3CCC(C)CC3)cc2)cs1 | inactive
8 | CCCCC(=O)Nc1nc(-c2ccc(S(=O)(=O)N3CCOCC3)cc2)cs1 | 204 nM
9 | CC1CCN(S(=O)(=O)c2ccc(-c3csc(NC(=O)C(C)C)n3)cc2)CC1 | 511 nM
10 | CCC(C)C(=O)Nc1nc(-c2ccc(S(=O)(=O)N3CCC(C)CC3)cc2)cs1 (stereo not drawn) | 409 nM
11 | Cn1c(SCC(=O)Nc2ncc(C(F)(F)F)cc2Cl)nnc1-c1ccc(Cl)cc1 | 686 nM

The remaining lines, values ahead:

Row | IC50 | Compound
12 | 4320 nM | CCCCCCC(=O)Nc1nc(-c2ccc(S(=O)(=O)N3CCCCC3C)cc2)cs1 (stereo not drawn)
13 | 343 nM | CN(Cc1ccc(C(C)(C)C)cc1)C(=O)Cc1ccc(S(=O)(=O)N2CCOCC2)s1
14 | 145 nM | CCC(C)C(=O)Nc1nc(-c2ccc(S(=O)(=O)N3CCCC3)cc2)cs1 (stereo not drawn)
15 | 1130 nM and 154 nM | CCC(C)C(=O)Nc1nc(-c2ccc(S(=O)(=O)N(CC)CC)cc2)cs1 (stereo not drawn)
16 | 107 nM | CCCCCCCCCCC[C@H](C[C@@H]1OC(=O)[C@H]1CCCCCC)OC(=O)[C@@H](NC=O)C(C)C
17 | 382 nM | CCCCC(=O)Nc1nc(-c2ccc(S(=O)(=O)N3CCCCC3C)cc2)cs1 (stereo not drawn)
18 | 196 nM | CCCCCC(=O)Nc1nc(-c2ccc(S(=O)(=O)N(CC)CC)cc2)cs1
19 | 846 nM | CCCCCCC(=O)Nc1nc(-c2ccc(S(=O)(=O)N3CCCC3)cc2)cs1
20 | 285 nM | CCC(C)C(=O)Nc1nc(-c2ccc(S(=O)(=O)N3CCCCC3C)cc2)cs1 (stereo not drawn)
21 | 1830 nM | CCC(CC)C(=O)Nc1nc(-c2ccc(S(=O)(=O)N3CCC(C)CC3)cc2)cs1
22 | 4470 nM | CCCCCCC(=O)Nc1nc(-c2ccc(S(=O)(=O)N3CCC(C)CC3)cc2)cs1
23 | 745 nM | CCCCCC(=O)Nc1nc(-c2ccc(S(=O)(=O)N3CCC(C)CC3)cc2)cs1
